Source: ChEMBL document CHEMBL2029301, “Development of a series of 3-hydroxyquinolin-2(1H)-ones as selective inhibitors of HIV-1 reverse transcriptase associated RNase H activity” (Bioorg Med Chem Lett, 2012)
pEC50, pIC50: −log10 of the molar value. Active and inactive are the calls of the source. The rule behind the calls is not given here.

Key:
[1] = molecular target: T1, Human immunodeficiency virus type 1 reverse transcriptase (Human immunodeficiency virus 1, UniProt Q72547); experiment: Inhibition of HIV1 reverse transcriptase RNase H activity
[2] = test system: Human immunodeficiency virus 1; experiment: Antiviral activity against HIV1 infected in MT4 cells assessed as inhibition of virus-induced cytopathic effect; format: functional, organism-based; conditions: Human immunodeficiency virus 1, MT4
[3] = Cytotoxicity against human MT4 cells; format: cell-based
[4] = molecular target: Human immunodeficiency virus type 1 reverse transcriptase (Human immunodeficiency virus 1) (UniProt Q72547); experiment: Inhibition of HIV1 reverse transcriptase RNase H activity assessed as remaining activity at 100 uM
Summary of the method: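 In vitro HIV-1 RT-associated RNase H activity measured with compound at 100 µM, expressed as percentage of remaining enzyme activity.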

[5] = molecular target: T1, Human immunodeficiency virus type 1 reverse transcriptase; experiment: Inhibition of HIV1 reverse transcriptase associated RNA dependent polymerase activity
Summary of the method: (§1)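 Mg-dependent HIV-1 integrase and RT RNA-dependent DNA polymerase activities measured in vitro, with compounds tested at concentrations up to 250 µM.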

[6] = molecular target: Human immunodeficiency virus type 1 integrase (Human immunodeficiency virus 1, UniProt Q7ZJM1); experiment: Inhibition of HIV1 integrase; summary of the method: as §1
[7] = test system: Human immunodeficiency virus 1; experiment: Binding affinity to HIV1 Reverse transcriptase RNase H domain p15 assessed as intrinsic fluorescence quenching at 100 uM by fluorimetry
Summary of the method: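 Recombinant isolated HIV-1 RT RNase H domain (p15) excited at 290 nm to maximise the tryptophan signal. Ligand binding at the active site is read as quenching of intrinsic fluorescence. HTHI (2-hydroxy-1,2,3,4-tetrahydroisoquinoline-1,3-dione) serves as positive control.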

[8] = molecular target: Human immunodeficiency virus type 1 reverse transcriptase (Human immunodeficiency virus 1) (UniProt Q72547); experiment: Selectivity ratio of IC50 for HIV1 reverse transcriptase associated RNA dependent polymerase activity to IC50 for reverse transcriptase Rnase H activity
[9] = test system: Human immunodeficiency virus 1; experiment: Selectivity ratio of IC50 for HIV1 integrase to IC50 for reverse transcriptase Rnase H activity

Sequence of Human immunodeficiency virus type 1 integrase (Q7ZJM1 whole entry): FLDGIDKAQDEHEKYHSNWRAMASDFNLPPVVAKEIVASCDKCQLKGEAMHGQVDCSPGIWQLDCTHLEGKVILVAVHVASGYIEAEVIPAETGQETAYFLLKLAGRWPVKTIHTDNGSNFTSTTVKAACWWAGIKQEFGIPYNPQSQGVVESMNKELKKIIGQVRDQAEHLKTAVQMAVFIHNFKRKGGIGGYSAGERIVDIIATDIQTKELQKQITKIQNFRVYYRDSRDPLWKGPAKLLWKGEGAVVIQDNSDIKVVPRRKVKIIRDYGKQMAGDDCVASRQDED

SMILES	pIC50 [1]	pEC50 [2]	Activity [4] [%]	pIC50 [5]	pIC50 [6]	Activity [7]	Ratio IC50 [8]	Ratio IC50 [9]	CC50 [3] [µM]
O=C(O)c1c(O)c(O)nc2ccccc12	4.23	< 3.60							> 250
O=c1[nH]c2ccccc2cc1O			97						115
O=C(NCc1ccc(F)cc1)c1c(O)c(=O)[nH]c2c(F)cccc12	4.12	< 5.17							8
CCOC(=O)c1c(O)c(O)nc2ccccc12	4.80	< 3.68							210
COc1ccc(CNC(=O)c2c(O)c(=O)[nH]c3c(F)cccc23)cc1	4.13	< 5.10							8
CCOC(=O)c1c(O)c(=O)[nH]c2c(F)cccc12	< 4.00	< 3.62	100						238
CCCCCCNC(=O)c1c(O)c(=O)[nH]c2c(F)cccc12	4.31	< 4.66							22
CCOC(=O)c1c(O)c(=O)[nH]c2ccc(F)cc12	< 4.00	< 3.87	100						134
O=C(NCc1ccc(F)cc1)c1c(O)c(=O)[nH]c2ccccc12	4.72	< 4.54		< 3.60	< 3.60	Active			29
CCOC(=O)c1c(O)c(=O)[nH]c2ccc(Cl)cc12	< 4.00	< 3.93	100						117
COc1ccc(CNC(=O)c2c(O)c(=O)[nH]c3ccc(F)cc23)cc1	4.72	< 4.54		< 3.60	< 3.60				29
O=C(NCc1ccc(F)cc1)c1c(O)c(=O)[nH]c2ccc(Cl)cc12	4.74	< 4.55		< 3.60	< 3.60		> 14	> 14	28
O=C(NCc1ccc(F)cc1)c1c(O)c(=O)[nH]c2ccc(F)cc12	4.66	< 4.62		< 3.60	< 3.60				24

Further lines, with some results ahead:

pIC50 [1]	pEC50 [2]	Activity [4] [%]	pIC50 [5]	pIC50 [6]	Activity [7]	Ratio IC50 [8]	Ratio IC50 [9]	SMILES	CC50 [3] [µM]
< 4.00	< 3.60	100						O=C(O)c1c(O)c(=O)[nH]c2ccc(Cl)cc12	> 250
< 4.00	< 3.60	88						O=C(O)c1c(O)c(=O)[nH]c2c(F)cccc12	> 250
4.01	< 3.60							O=C(O)c1c(O)c(=O)[nH]c2ccc([N+](=O)[O-])cc12	> 250
< 4.00	< 3.60	100						O=C(O)c1c(O)c(=O)[nH]c2ccc(F)cc12	250
< 4.00	< 3.60	100						CCOC(=O)c1c(O)c(=O)[nH]c2ccc(N)cc12	250
4.19	< 3.93							CCOC(=O)c1c(O)c(=O)[nH]c2ccc([N+](=O)[O-])cc12	118
